# Results as given in PubChem BioAssay AID623974 (Vanderbilt High Throughput Screening Facility, 2012).
# Calls of active or inactive are those of the source. How the calls were made is not given here.
# Target: G protein-activated inward rectifier potassium channel 2 (Homo sapiens) + G protein-activated inward rectifier potassium channel 3 (Homo sapiens) (UniProt P48051+Q92806)
# Test: activation of GIRK2/3 current, electrophysiology, HEK-293 hGIRK2/3, whole-cell voltage clamp, Ba2+-sensitive current, GIRK activator project, confirmation (AID 623974)
# Summary of the method: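 Assay system – HEK-293 cells stably expressing human GIRK2/3 potassium channels · Doses – compound concentration series fitted by four-parameter logistic curve · Timing – recording 24–72 h post-plating · Detection – whole-cell patch clamp, -70 mV holding, barium subtraction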
# Sequence of G protein-activated inward rectifier potassium channel 2 (Homo sapiens) + G protein-activated inward rectifier potassium channel 3 (Homo sapiens) (P48051 whole entry, looked up): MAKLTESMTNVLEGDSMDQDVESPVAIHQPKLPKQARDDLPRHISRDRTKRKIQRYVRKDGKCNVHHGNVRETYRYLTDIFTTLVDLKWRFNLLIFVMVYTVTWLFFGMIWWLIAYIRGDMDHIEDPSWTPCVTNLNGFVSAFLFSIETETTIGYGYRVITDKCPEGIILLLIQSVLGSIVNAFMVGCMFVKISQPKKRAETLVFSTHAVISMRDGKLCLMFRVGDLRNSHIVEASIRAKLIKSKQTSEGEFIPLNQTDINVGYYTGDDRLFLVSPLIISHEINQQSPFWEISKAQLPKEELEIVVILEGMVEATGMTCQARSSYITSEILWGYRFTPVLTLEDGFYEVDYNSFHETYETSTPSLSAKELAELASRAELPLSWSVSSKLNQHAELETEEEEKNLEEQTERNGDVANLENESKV
# Sequence of G protein-activated inward rectifier potassium channel 2 (Homo sapiens) + G protein-activated inward rectifier potassium channel 3 (Homo sapiens) (Q92806 whole entry, looked up): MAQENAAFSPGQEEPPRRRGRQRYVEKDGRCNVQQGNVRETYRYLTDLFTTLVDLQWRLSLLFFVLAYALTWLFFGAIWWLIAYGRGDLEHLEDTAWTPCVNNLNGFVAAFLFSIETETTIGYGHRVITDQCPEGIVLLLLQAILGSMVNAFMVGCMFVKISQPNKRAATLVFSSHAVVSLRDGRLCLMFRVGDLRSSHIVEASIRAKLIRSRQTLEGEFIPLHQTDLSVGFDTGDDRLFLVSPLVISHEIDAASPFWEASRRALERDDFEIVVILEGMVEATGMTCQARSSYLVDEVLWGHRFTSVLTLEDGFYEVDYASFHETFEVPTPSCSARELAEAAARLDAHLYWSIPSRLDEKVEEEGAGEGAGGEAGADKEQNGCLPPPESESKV
compound,measurement,value
Cc1cc(NC(=O)Nc2ccc(F)c(F)c2)n(-c2ccccc2)n1,outcome,inactive
